≈ marks a conversion by molar mass, not a printed value.
Columns and labels:
[1] = tested on: Bacteroides fragilis; test: Antibacterial activity against Bacteroides fragilis assessed as resistant isolates by CLSI agar dilution method in presence of clavulanate; format: functional
Method in brief: (§1)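 207 nonduplicate anaerobic blood isolates from patients with bloodstream infections at NTUH, collected January–December 2006. MICs were determined by agar dilution following CLSI guidelines. Inocula were applied with a Steers replicator onto supplemented Brucella blood agar and incubated 48 h at 35°C in an anaerobic chamber. MIC was the lowest concentration inhibiting growth. B. fragilis ATCC 25285, B. thetaiotaomicron ATCC 29741 and E. lentum ATCC 43055 served as controls in each run.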

[2] = tested on: Bacteroides thetaiotaomicron; test: Antibacterial activity against beta-lactamase producing Bacteroides thetaiotaomicron assessed as susceptible isolates by CLSI agar dilution method in presence of clavulanate; format: functional
Method in brief: (§2)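 Agar dilution per CLSI guidelines on nonduplicate anaerobic bloodstream isolates collected at NTUH, January to December 2006. Isolates were spotted by Steers replicator onto supplemented Brucella blood agar and incubated anaerobically for 48 h at 35°C. MIC was the lowest drug concentration that inhibited growth. B. fragilis ATCC 25285, B. thetaiotaomicron ATCC 29741 and E. lentum ATCC 43055 were run as QC in each run.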

[3] = tested on: Bacteroides caccae; test: Antibacterial activity against beta-lactamase producing Bacteroides caccae assessed as susceptible isolates by CLSI agar dilution method in presence of clavulanate; format: functional; method in brief: as §2
[4] = tested on: Bacteroides caccae; test: Antibacterial activity against beta-lactamase producing Bacteroides caccae assessed as resistant isolates by CLSI agar dilution method in presence of clavulanate; format: functional; method in brief: as §1
[5] = tested on: Fusobacterium necrophorum; test: Antibacterial activity against Fusobacterium necrophorum by CLSI agar dilution method in presence of clavulanate; format: functional; method in brief: as §2
[6] = tested on: Fusobacterium varium; test: Antibacterial activity against Fusobacterium varium assessed as susceptible isolates by CLSI agar dilution method in presence of clavulanate; format: functional; method in brief: as §2
[7] = tested on: Prevotella bivia; test: Antibacterial activity against Prevotella bivia assessed as susceptible isolates by CLSI agar dilution method in presence of clavulanate; format: functional; method in brief: as §2
[8] = tested on: Prevotella intermedia; test: Antibacterial activity against Prevotella intermedia assessed as susceptible isolates by CLSI agar dilution method in presence of clavulanate; format: functional; method in brief: as §2
[9] = tested on: Veillonella parvula; test: Antibacterial activity against Veillonella parvula by CLSI agar dilution method in presence of clavulanate; format: functional; method in brief: as §2
[10] = tested on: Clostridium paraputrificum; test: Antibacterial activity against beta-lactamase producing Clostridium paraputrificum by CLSI agar dilution method in presence of clavulanate; format: functional
Method in brief: (§3)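 CLSI agar dilution MICs for anaerobic blood isolates (nonduplicate) collected from bloodstream-infection patients at a Taiwanese tertiary hospital, January–December 2006. Isolates were spotted by Steers replicator onto supplemented Brucella blood agar and incubated anaerobically for 48 h at 35°C. MIC was the lowest drug concentration inhibiting growth. Each run included B. fragilis ATCC 25285, B. thetaiotaomicron ATCC 29741 and E. lentum ATCC 43055 as quality-control strains.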

[11] = tested on: Clostridium tertium; test: Antibacterial activity against beta-lactamase producing Clostridium tertium by CLSI agar dilution method in presence of clavulanate; format: functional; method in brief: as §3
[12] = tested on: Clostridium paraputrificum; test: Antibacterial activity against beta-lactamase producing Clostridium paraputrificum assessed as resistant isolates by CLSI agar dilution method in presence of clavulanate; format: functional; method in brief: as §1
[13] = tested on: Peptostreptococcus anaerobius; test: Antibacterial activity against beta-lactamase producing Peptostreptococcus anaerobius assessed as susceptible isolates by CLSI agar dilution method in presence of clavulanate; format: functional; method in brief: as §3
[14] = tested on: Peptoniphilus asaccharolyticus; test: Antibacterial activity against beta-lactamase producing Peptoniphilus asaccharolyticus by CLSI agar dilution method in presence of clavulanate; format: functional; method in brief: as §3
[15] = tested on: Finegoldia magna; test: Antibacterial activity against beta-lactamase producing Finegoldia magna by CLSI agar dilution method in presence of clavulanate; format: functional; method in brief: as §3
[16] = tested on: Bacteroides thetaiotaomicron; test: Antibacterial activity against beta-lactamase producing Bacteroides thetaiotaomicron by CLSI agar dilution method in presence of Tazobactam; format: functional; method in brief: as §2
[17] = tested on: Bacteroides fragilis; test: Antibacterial activity against Bacteroides fragilis assessed as susceptible isolates by CLSI agar dilution method in presence of Tazobactam; format: functional; method in brief: as §2
[18] = tested on: Bacteroides thetaiotaomicron; test: Antibacterial activity against beta-lactamase producing Bacteroides thetaiotaomicron assessed as resistant isolates by CLSI agar dilution method; format: functional
[19] = tested on: Bacteroides uniformis; test: Antibacterial activity against beta-lactamase producing Bacteroides uniformis by CLSI agar dilution method in presence of Tazobactam; format: functional; method in brief: as §2
[20] = tested on: Bacteroides caccae; test: Antibacterial activity against beta-lactamase producing Bacteroides caccae assessed as susceptible isolates by CLSI agar dilution method; format: functional
[21] = tested on: Fusobacterium nucleatum; test: Antibacterial activity against Fusobacterium nucleatum assessed as susceptible isolates by CLSI agar dilution method in presence of Tazobactam; format: functional; method in brief: as §2
[22] = tested on: Prevotella intermedia; test: Antibacterial activity against Prevotella intermedia by CLSI agar dilution method; format: functional
[23] = tested on: Prevotella bivia; test: Antibacterial activity against Prevotella bivia by CLSI agar dilution method in presence of Tazobactam; format: functional; method in brief: as §2
[24] = tested on: Prevotella intermedia; test: Antibacterial activity against Prevotella intermedia by CLSI agar dilution method in presence of Tazobactam; format: functional; method in brief: as §2
[25] = tested on: Prevotella bivia; test: Antibacterial activity against Prevotella bivia assessed as resistant isolates by CLSI agar dilution method; format: functional
[26] = tested on: Prevotella melaninogenica; test: Antibacterial activity against Prevotella melaninogenica assessed as resistant isolates by CLSI agar dilution method; format: functional
[27] = tested on: Prevotella bivia; test: Antibacterial activity against Prevotella bivia assessed as susceptible isolates by CLSI agar dilution method in presence of Tazobactam; format: functional; method in brief: as §2
[28] = tested on: Prevotella melaninogenica; test: Antibacterial activity against Prevotella melaninogenica assessed as susceptible isolates by CLSI agar dilution method in presence of Tazobactam; format: functional; method in brief: as §2
[29] = tested on: Prevotella buccae; test: Antibacterial activity against Prevotella buccae assessed as resistant isolates by CLSI agar dilution method in presence of Tazobactam; format: functional, Segatella buccae; method in brief: as §1
[30] = tested on: Prevotella melaninogenica; test: Antibacterial activity against Prevotella melaninogenica assessed as resistant isolates by CLSI agar dilution method in presence of Tazobactam; format: functional; method in brief: as §1
[31] = tested on: Clostridium perfringens; test: microbe, parasite or virus in culture; format: functional
[32] = tested on: Clostridium paraputrificum; test: Antibacterial activity against beta-lactamase producing Clostridium paraputrificum assessed as susceptible isolates by CLSI agar dilution method in presence of Tazobactam; format: functional; method in brief: as §3
[33] = tested on: Peptostreptococcus anaerobius; test: Antibacterial activity against beta-lactamase producing Peptostreptococcus anaerobius by CLSI agar dilution method in presence of Tazobactam; format: functional; method in brief: as §3
[34] = tested on: Parvimonas micra; test: Antibacterial activity against beta-lactamase producing Micromonas micros assessed as resistant isolates by CLSI agar dilution method; format: functional
[35] = tested on: Parvimonas micra; test: Antibacterial activity against beta-lactamase producing Micromonas micros assessed as susceptible isolates by CLSI agar dilution method in presence of Tazobactam; format: functional; method in brief: as §3
[36] = tested on: Peptoniphilus asaccharolyticus; test: Antibacterial activity against beta-lactamase producing Peptoniphilus asaccharolyticus assessed as resistant isolates by CLSI agar dilution method; format: functional
[37] = tested on: Finegoldia magna; test: Antibacterial activity against beta-lactamase producing Finegoldia magna assessed as susceptible isolates by CLSI agar dilution method in presence of Tazobactam; format: functional; method in brief: as §3
[38] = tested on: Finegoldia magna; test: Antibacterial activity against beta-lactamase producing Finegoldia magna assessed as resistant isolates by CLSI agar dilution method in presence of Tazobactam; format: functional; method in brief: as §1

## CC1(C)S[C@@H]2[C@H](NC(=O)[C@H](N)c3ccc(O)cc3)C(=O)N2[C@H]1C(=O)O [AMOXICILLIN]
[1]
  Activity: 23%
[2]
  Activity: 63%
[3]
  Activity: 53%
[4]
  Activity: 30%
[5]
  MIC50: 2 µg/mL
  MIC90: 4 µg/mL
[6]
  Activity: 89%
[7]
  Activity: 81%
[8]
  Activity: 81%
[9]
  MIC: 0.12 µg/mL
[10]
  MIC50: 0.5 µg/mL
  MIC90: 2 µg/mL
[11]
  MIC50: 0.5 µg/mL
  MIC90: 2 µg/mL
[12]
  Activity: 4%
[13]
  Activity: 94%
[14]
  MIC50: 0.25 µg/mL
  MIC90: 2 µg/mL
[15]
  MIC50: 0.25 µg/mL
  MIC90: 2 µg/mL

## CCN1CCN(C(=O)N[C@@H](C(=O)N[C@@H]2C(=O)N3[C@@H]2SC(C)(C)[C@@H]3C(=O)O)c2ccccc2)C(=O)C1=O [PIPERACILLIN]
[16]
  MIC50: 8 µg/mL
  MIC90: 32 µg/mL
[17]
  Activity: 95%
[18]
  Activity: 37%
[19]
  MIC50: 8 µg/mL
  MIC90: 16 µg/mL
[20]
  Activity: 35%
[21]
  Activity: 100%
[22]
  MIC50: 16 µg/mL (≈ 30.9 µM)
  MIC90: 128 µg/mL (≈ 247 µM)
[23]
  MIC: 0.03 µg/mL
  MIC50: 0.03 µg/mL
  MIC90: 1 µg/mL
[24]
  MIC: 0.03 µg/mL
  MIC50: 0.03 µg/mL
  MIC90: 1 µg/mL
[25]
  Activity: 22%
[26]
  Activity: 22%
[27]
  Activity: 100%
[28]
  Activity: 100%
[29]
  Activity: 0%
[30]
  Activity: 0%
[31]
  MIC50: 0.25 µg/mL (≈ 0.483 µM)
  MIC90: 2 µg/mL (≈ 3.86 µM)
[32]
  Activity: 100%
[33]
  MIC: 0.03 µg/mL
  MIC50: 0.03 µg/mL
  MIC90: 2 µg/mL
[34]
  Activity: 3%
[35]
  Activity: 97%
[36]
  Activity: 3%
[37]
  Activity: 97%
[38]
  Activity: 0%

Reference: ChEMBL document CHEMBL1671627, “Increasing trends in antimicrobial resistance among clinically important anaerobes and Bacteroides fragilis isolates causing nosocomial infections: emerging resistance to carbapenems” (2008)
